This is an account of results in the array DNA melting data of Ke et al. (doi:10.1101/2024.01.08.574731).

A short description of data set [1]: melting temperature; fluorescence melt of hairpins on a sequencing array, two-state fit, raised by 9.35 °C to match UV melts. Conditions: sodium 0.088 M. In a few lines: (§1)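 Folding enthalpy and melting temperature were estimated with bootstrapped two-state fits and combined across four replicates by inverse-variance weighting, with fitted temperatures raised by 9.35 °C to match UV melts. The data were Cy3 fluorescence of library hairpins, with annealed Cy3 and quencher oligos, on a sequenced MiSeq flow cell in 50 mM Na-HEPES pH 8.0, 25 mM NaCl, imaged in 2.5 °C steps up to 60 °C and normalised to pre-quench Cy3 and control constructs.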

A short description of data set [2]: folding enthalpy; higher = less favourable; fluorescence melt of hairpins on a sequencing array, two-state fit. Conditions: sodium 0.088 M. The method in brief:
as §1

On to GATCTTGCGCAAGATC ((((((....)))))), for which the Tm in data set [1] came to 55.5 °C. For the same sequence, the folding enthalpy in data set [2] was -54.1 kcal/mol.
For GACGGCGAAAGCCCAGTC ((((((....)))..))), the Tm in data set [1] turned out to be 41.8 °C. The folding enthalpy in data set [2] is -13.1 kcal/mol.
The matching figures for GATCAGCACCCTGATC ((((((....)))))): 48.7 °C and -33.1 kcal/mol.
Take GATCTCGTCCGAGATC ((((((....)))))): the Tm in data set [1] came out at 60.5 °C. Also, in data set [2], the folding enthalpy is -38.4 kcal/mol.
The matching figures for GATCAATCTTTTGATC ((((((....)))))): 46.5 °C and -34.1 kcal/mol.
The matching figures for GCGGGCTTCCGC ((((....)))): 61 °C and -21.2 kcal/mol.
The matching figures for GCAATACGAAAGTAATGC (((.(((....))).))): 47.4 °C and -37.4 kcal/mol.
On to GGGGTGACGAAAGTCCCC (((..(((....)))))), for which the Tm in data set [1] is 56 °C. For the same sequence, the folding enthalpy in data set [2] was -31.8 kcal/mol.
The matching figures for GACGTAGAAATACGTC ((((((....)))))): 55 °C and -38.5 kcal/mol.
The matching figures for GCCGCCGAAAGGCGTGGC ((((((....)))..))): 60.1 °C and -12.6 kcal/mol.
As to GTGCACGGAAACGCGCAC ((((.((....)).)))), the Tm in data set [1] came to 57.7 °C. In addition, the folding enthalpy in data set [2] is -49 kcal/mol.
The matching figures for GATCCAAAAATGGATC ((((((....)))))): 42.9 °C and -26.4 kcal/mol.
The matching figures for ACCGGGAAACCGGT (((((....))))): 66.5 °C and -16.6 kcal/mol.
The matching figures for GACATCGGAAACGATATC ((.((((....)))).)): 31.6 °C and -21.9 kcal/mol.
Consider GTGCTTGGAAACGAGTAC ((.((.(....).)).)), for which the Tm in data set [1] stood at 35 °C. Besides, the folding enthalpy in data set [2] is -19.3 kcal/mol.
As to GATCTTGTCCAAGATC ((((((....)))))), the Tm in data set [1] came to 50.1 °C. In data set [2], the folding enthalpy was -34.2 kcal/mol.
The matching figures for GATCACTTTCGTGATC ((((((....)))))): 56.4 °C and -36.8 kcal/mol.
The matching figures for GCGATAGGAAACTATTGC ((.((((....)))).)): 45.6 °C and -38.8 kcal/mol.
On to GTTGCCGAAAGGCTAAC ((((((....))).))), for which the Tm in data set [1] is 42.3 °C. In addition, the folding enthalpy in data set [2] was -14 kcal/mol.
The matching figures for GCAATGCGAAAGCAAAGC ((..(((....)))..)): 38 °C and -14.6 kcal/mol.
GCGCTGCGAAAGCCGAGC ((.(.((....)).).)): the Tm in data set [1] was 50.8 °C. In addition, the folding enthalpy in data set [2] is -23.2 kcal/mol.
The matching figures for GCGTAGGGACGC ((((....)))): 52 °C and -13 kcal/mol.
The matching figures for GGTGCCTCGAAAGAGACC (((..(((....)))))): 30.8 °C and -15 kcal/mol.
The matching figures for GTCCTCGAAAGAGGGGAC ((((((....)))..))): 43.6 °C and -11.6 kcal/mol.
For GATCCATGCCTGGATC ((((((....)))))), the Tm in data set [1] was 51.6 °C. Moreover, in data set [2], the folding enthalpy was -36.2 kcal/mol.
As to GTACCGAAAGGTAC (((((....))))), the Tm in data set [1] is 65.9 °C. Moreover, the folding enthalpy in data set [2] was -27 kcal/mol.
The matching figures for GGGAAGTCGAAAGACCCC (((..(((....)))))): 44.8 °C and -22.7 kcal/mol.
The matching figures for GCAAAACGAAAGTTATGC (((.(((....))).))): 45.8 °C and -28.9 kcal/mol.
The matching figures for GCTGAGCGAAAGCATAGC (((..((....))..))): 50 °C and -18.9 kcal/mol.
In the case of GCATTGCGAAAGCGATGC ((((.((....)).)))), in data set [1], the Tm is 67.5 °C. In addition, the folding enthalpy in data set [2] was -38 kcal/mol.
The matching figures for GGTAGGCGAAAGCCCACC (((.(((....))).))): 51.9 °C and -17.1 kcal/mol.
For the sequence GTGGTGCCGAAAGGCCAC (((..(((....)))))), the Tm in data set [1] worked out at 48 °C. Moreover, the folding enthalpy in data set [2] was -12.8 kcal/mol.
Regarding GCGACTCGTCGC ((((....)))), the Tm in data set [1] came to 68.3 °C. Further, in data set [2], the folding enthalpy is -33.6 kcal/mol.
On to GGGCGCCGAAAGGCTCCC (((.(((....))).))), for which, in data set [1], the Tm came out at 60.7 °C. The folding enthalpy in data set [2] is -25.7 kcal/mol.
Take GGTGAACGAAAGTTTACC (((.(((....))).))): in data set [1], the Tm was found to be 51.8 °C. Also, the folding enthalpy in data set [2] was -45.2 kcal/mol.
The matching figures for GTAATGGGAAACCATCAC ((.((((....)))).)): 28.8 °C and -17.7 kcal/mol.
The matching figures for GTTGACGGAAACGTCAAC (((((((....))))))): 66.9 °C and -33.6 kcal/mol.
The matching figures for GCGAACGCGAAAGCGCGC (((..(((....)))))): 60.1 °C and -14.7 kcal/mol.
